# Laboratory results taken from ChEMBL document CHEMBL2424622, “Development of amino-pyrimidine inhibitors of c-Jun N-terminal kinase (JNK): kinase profiling guided optimization of a 1,2,3-benzotriazole lead” (Bioorg Med Chem Lett, 2013).
# pIC50: −log10 of the molar value.
# What was measured:
# [1] = target: c-Jun N-terminal kinase, JNK (Homo sapiens, UniProt P45983+P53779+P45984); experiment: Inhibition of JNK in human SW1353 cells assessed as inhibition of TNFalpha-induced c-Jun phosphorylation incubated for 30 mins prior to TNFalpha induction measured after 20 mins; type: cell-based
# Summary of the method: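 SW1353 cells were stimulated with TNFa, and the read-out was inhibition of phosphorylation of the downstream substrate c-Jun. Values are the mean of at least three experiments.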
# [2] = target: Mitogen-activated protein kinase 8 (Homo sapiens, UniProt P45983)
# [3] = target: T1, Mitogen-activated protein kinase 9 (Homo sapiens, UniProt P45984)
# Target sequence in this assay (P45984 whole entry): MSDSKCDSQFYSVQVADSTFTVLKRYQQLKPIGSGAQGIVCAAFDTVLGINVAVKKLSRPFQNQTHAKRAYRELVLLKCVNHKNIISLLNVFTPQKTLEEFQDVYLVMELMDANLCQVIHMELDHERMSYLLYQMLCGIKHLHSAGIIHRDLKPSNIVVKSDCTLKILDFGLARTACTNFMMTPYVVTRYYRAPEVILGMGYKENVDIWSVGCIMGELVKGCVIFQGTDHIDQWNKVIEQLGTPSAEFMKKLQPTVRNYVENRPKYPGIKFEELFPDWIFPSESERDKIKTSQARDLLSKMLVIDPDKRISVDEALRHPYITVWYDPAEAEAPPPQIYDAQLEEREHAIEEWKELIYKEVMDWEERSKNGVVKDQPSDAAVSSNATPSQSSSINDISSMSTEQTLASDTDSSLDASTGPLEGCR
# [4] = target: T1, Mitogen-activated protein kinase 9; experiment: Ratio of IC50 for human JNK2 in presence of human serum to IC50 for human JNK2 in absence of human serum
# Target sequence in this assay (P45984 whole entry, looked up): as the sequence (P45984 whole entry) above
# Homo sapiens = organism: Homo sapiens; experiment: Selectivity ratio of IC50 for human JNK2 to IC50 for human JNK1
# Summary of the method: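 JNK1 and JNK2 activities were each measured as phosphorylation of GST-ATF2 (19–96) with [γ-33P]ATP, and IC50s were determined for each enzyme. The ratio is JNK2 IC50 over JNK1 IC50. IC50s are the mean of at least three experiments.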
# HCT-116 = experiment: Cytotoxicity against human HCT116 cells assessed as cell viability by WST-1 reduction assay; type: cell-based
# Summary of the method: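 Cytotoxicity was measured in an HCT-116 cell proliferation assay as reduction of WST-1 reagent. Values are the mean of at least three experiments.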
# [5] = target: Cyclin-dependent kinase 2/cyclin E1 (Homo sapiens, UniProt P24941); experiment: Inhibition of human recombinant CDK2/GST-tagged cyclin E expressed in baculovirus infected insect cells assessed as inhibition of 6XHis-tagged retinoblastoma protein (386 to 928) phosphorylation after 30 mins by scintillation counting analysis in presence of [gamma-33P]-ATP
# Summary of the method: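 CDK2 activity was measured as phosphorylation of a 6-histidine-tagged truncated retinoblastoma protein (amino acids 386–928) using [γ-33P]ATP.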
# [6] = Clearance in human liver microsomes; type: ADME, Microsome; details: read-out: CLH
# Summary of the method: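 Intrinsic clearance was measured in vitro in human liver microsomes and expressed per mg microsomal protein.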
# [7] = target: Cyclin-dependent kinase 4/cyclin D1 (Homo sapiens, UniProt P11802); experiment: Inhibition of human recombinant human GST-tagged CDK4/cyclin D1 expressed in baculovirus infected insect cells assessed as inhibition of 6XHis-tagged retinoblastoma protein (386 to 928) phosphorylation after 30 mins by scintillation counting analysis in presence of [gamma-33P]-ATP
# [8] = target: Mitogen-activated protein kinase 10 (Homo sapiens, UniProt P53779); experiment: Inhibition of human JNK3 assessed as inhibition of GST-tagged ATF2 (19 to 96) phosphorylation incubated for 10 mins prior to substrate addition measured after 30 mins by scintillation counting analysis in presence of [gamma-33P]-ATP
# MAP kinase p38 = MAP kinase p38 (Homo sapiens, UniProt O15264+Q15759+Q16539+P53778); experiment: Inhibition of p38 (unknown origin); type: protein assay
# [9] = target: Cyclin-dependent kinase 1/cyclin B1 (Homo sapiens, UniProt P06493); experiment: Inhibition of human recombinant human CDK1/GST-tagged cyclin B expressed in baculovirus infected insect cells assessed as inhibition of 6XHis-tagged retinoblastoma protein (386 to 928) phosphorylation after 30 mins by scintillation counting analysis in presence of [gamma-33P]-ATP
# Cytochrome P450 2C9 = Cytochrome P450 2C9 (Homo sapiens, UniProt P11712); experiment: Inhibition of CYP2C9 (unknown origin); type: ADME
# Sequence of Cytochrome P450 2C9 (P11712 whole entry): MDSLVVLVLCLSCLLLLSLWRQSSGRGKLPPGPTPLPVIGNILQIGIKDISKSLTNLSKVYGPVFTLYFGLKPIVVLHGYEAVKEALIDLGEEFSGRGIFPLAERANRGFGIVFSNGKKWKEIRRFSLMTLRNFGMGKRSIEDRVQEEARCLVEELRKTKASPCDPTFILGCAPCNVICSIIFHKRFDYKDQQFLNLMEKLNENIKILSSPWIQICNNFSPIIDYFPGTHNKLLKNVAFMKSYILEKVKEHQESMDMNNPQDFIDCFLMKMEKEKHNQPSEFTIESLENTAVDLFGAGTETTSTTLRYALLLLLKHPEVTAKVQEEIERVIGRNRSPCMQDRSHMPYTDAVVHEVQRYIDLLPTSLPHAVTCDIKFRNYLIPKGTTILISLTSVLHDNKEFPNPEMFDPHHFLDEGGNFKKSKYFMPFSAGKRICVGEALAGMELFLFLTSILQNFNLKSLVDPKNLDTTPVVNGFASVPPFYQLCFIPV
# Sequence of Mitogen-activated protein kinase 8 (P45983 whole entry): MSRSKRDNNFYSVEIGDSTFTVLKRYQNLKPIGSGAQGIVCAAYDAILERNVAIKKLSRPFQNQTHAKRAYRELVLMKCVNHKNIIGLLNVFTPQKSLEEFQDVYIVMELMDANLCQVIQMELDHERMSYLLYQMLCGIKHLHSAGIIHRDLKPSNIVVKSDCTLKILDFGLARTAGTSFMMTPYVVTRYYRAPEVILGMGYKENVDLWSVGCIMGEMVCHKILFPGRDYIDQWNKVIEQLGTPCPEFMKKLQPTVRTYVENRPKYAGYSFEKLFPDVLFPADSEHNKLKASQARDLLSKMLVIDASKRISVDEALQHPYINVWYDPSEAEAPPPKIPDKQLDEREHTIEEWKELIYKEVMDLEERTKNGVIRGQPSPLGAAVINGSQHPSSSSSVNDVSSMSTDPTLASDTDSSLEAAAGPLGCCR
# Sequence of Mitogen-activated protein kinase 10 (P53779 whole entry): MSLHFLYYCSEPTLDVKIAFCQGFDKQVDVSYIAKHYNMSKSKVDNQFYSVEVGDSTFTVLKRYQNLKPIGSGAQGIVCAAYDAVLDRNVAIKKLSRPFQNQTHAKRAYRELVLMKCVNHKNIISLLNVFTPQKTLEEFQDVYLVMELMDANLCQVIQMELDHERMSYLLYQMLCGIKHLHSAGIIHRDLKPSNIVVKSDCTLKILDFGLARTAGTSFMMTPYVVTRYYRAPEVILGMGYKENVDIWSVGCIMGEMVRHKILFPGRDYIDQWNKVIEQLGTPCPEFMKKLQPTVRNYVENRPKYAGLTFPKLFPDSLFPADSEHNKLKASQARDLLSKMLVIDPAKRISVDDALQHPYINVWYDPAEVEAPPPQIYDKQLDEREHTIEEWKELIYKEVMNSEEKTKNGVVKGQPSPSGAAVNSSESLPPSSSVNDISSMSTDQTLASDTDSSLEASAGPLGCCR
# Sequence of Cyclin-dependent kinase 4/cyclin D1 (P11802 whole entry): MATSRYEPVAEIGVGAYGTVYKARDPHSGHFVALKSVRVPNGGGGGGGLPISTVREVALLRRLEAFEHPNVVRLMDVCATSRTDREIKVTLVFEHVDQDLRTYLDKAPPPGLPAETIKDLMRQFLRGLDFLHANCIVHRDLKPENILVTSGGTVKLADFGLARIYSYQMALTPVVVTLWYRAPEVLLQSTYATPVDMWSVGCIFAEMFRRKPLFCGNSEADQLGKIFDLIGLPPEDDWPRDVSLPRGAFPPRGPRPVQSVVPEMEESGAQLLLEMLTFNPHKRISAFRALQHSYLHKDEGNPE
# Sequence of Cyclin-dependent kinase 4/cyclin D1 (P24385 whole entry, further chain): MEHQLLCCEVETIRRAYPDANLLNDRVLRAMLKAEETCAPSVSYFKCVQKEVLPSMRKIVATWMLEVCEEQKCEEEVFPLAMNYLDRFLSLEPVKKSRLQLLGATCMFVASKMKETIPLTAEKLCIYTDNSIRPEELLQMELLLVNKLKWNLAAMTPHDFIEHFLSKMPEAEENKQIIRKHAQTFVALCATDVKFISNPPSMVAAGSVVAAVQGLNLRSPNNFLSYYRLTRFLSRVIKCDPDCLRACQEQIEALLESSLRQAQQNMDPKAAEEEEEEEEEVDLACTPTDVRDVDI
# Sequence of Cyclin-dependent kinase 1/cyclin B1 (P06493 whole entry): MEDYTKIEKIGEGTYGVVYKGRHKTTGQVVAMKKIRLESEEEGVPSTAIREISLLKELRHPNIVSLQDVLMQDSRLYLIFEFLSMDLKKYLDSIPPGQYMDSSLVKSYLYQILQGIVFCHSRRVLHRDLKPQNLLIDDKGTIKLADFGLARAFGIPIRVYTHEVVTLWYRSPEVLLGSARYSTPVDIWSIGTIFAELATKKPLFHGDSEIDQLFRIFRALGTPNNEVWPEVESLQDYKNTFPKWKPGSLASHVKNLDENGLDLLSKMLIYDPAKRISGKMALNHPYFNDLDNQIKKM
# Sequence of Cyclin-dependent kinase 1/cyclin B1 (P14635 whole entry, further chain): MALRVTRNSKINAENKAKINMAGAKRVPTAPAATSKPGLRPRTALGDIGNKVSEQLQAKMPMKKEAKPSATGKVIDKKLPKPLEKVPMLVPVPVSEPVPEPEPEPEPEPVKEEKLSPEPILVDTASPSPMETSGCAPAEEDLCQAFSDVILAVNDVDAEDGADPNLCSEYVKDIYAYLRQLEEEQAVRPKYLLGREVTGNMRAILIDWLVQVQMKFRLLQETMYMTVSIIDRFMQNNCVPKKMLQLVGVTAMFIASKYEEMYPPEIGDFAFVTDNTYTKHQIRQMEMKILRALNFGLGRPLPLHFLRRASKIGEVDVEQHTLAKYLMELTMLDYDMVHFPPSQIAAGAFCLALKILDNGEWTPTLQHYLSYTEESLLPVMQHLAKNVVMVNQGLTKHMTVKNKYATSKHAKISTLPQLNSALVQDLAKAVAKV
Structure (SMILES),IC50 [1] [nM],pIC50 [2],pIC50 [3],Ratio IC50 [4],Ratio IC50 (Homo sapiens),pIC50 (HCT-116),pIC50 [5],microsomal CLint [6] [µL/min/mg],pIC50 [7],pIC50 [8],IC50 (MAP kinase p38) [nM],pIC50 [9],pIC50 (Cytochrome P450 2C9)
O[C@H]1CC[C@H](Nc2nccc(-c3nnc4ccccn34)n2)CC1,12000,6.24,5.92,,,,,,,,,,
OCCCOc1cccc2c1cnn2-c1ccnc(N[C@H]2CC[C@H](O)CC2)n1,960,7.62,6.86,28,,,,,,,,,
CN(C)S(=O)(=O)N[C@H]1CC[C@H](Nc2nccc(-n3nnc4ccccc43)n2)CC1,4900,7.72,7.12,,4,4.66,5.77,,,,,,
CS(=O)(=O)CCCOc1cccc2c1ccn2-c1ccnc(N[C@H]2CC[C@H](C(=O)N3CC[C@@H](O)C3)CC2)n1,1100,8.01,7.33,2.6,,,,19,,,,,
CS(=O)(=O)N[C@H]1CC[C@H](Nc2nccc(-n3nnc4ccccc43)n2)CC1,1300,7.62,7.01,,4,5.64,6.52,,6.04,6.94,> 10000,5.82,
COc1cccc2c1cnn2-c1ccnc(N[C@H]2CC[C@H](O)CC2)n1,3100,,,37,,,,,,,,,
c1ccc2c(c1)nnn2-c1ccnc(NC2CCCCC2)n1,,7.00,6.41,,4,,5.57,,,,,,
CS(=O)(=O)NCCCOc1cccc2c1cnn2-c1ccnc(N[C@H]2CC[C@H](O)CC2)n1,1100,7.25,6.61,17,,,,,,,,,
CC(C)(O)[C@H]1CC[C@H](Nc2nccc(-n3ncc4c(OCCCS(C)(=O)=O)cccc43)n2)CC1,240,8.40,7.68,18,,,,,,,,,
CS(=O)(=O)CCCOc1cccc2c1ccn2-c1ccnc(N[C@H]2CC[C@H](C(=O)N3CC[C@@H](F)C3)CC2)n1,590,7.85,7.19,2.5,,,,175,,,,,
CC(=O)N[C@H]1CC[C@H](Nc2nccc(-n3nnc4ccccc43)n2)CC1,1500,7.41,6.64,,4,4.80,6.24,,,,,,7.41
CCN(CC)C(=O)[C@H]1CC[C@H](Nc2nccc(-n3ccc4c(OCCCS(C)(=O)=O)cccc43)n2)CC1,580,7.85,7.24,4.6,,,,609,,,,,
CCCOc1cccc2c1cnn2-c1ccnc(N[C@H]2CC[C@H](O)CC2)n1,> 30000,7.92,7.10,147,,,,,,,,,
COC1CCN(C(=O)[C@H]2CC[C@H](Nc3nccc(-n4ccc5c(OCCCS(C)(=O)=O)cccc54)n3)CC2)CC1,1400,8.33,7.55,2.9,,,,141,,,,,
CS(=O)(=O)CCCOc1cccc2c1ccn2-c1ccnc(N[C@H]2CC[C@H](C(=O)N3CCC(F)(F)CC3)CC2)n1,1400,7.80,7.29,4.2,,,,283,,,,,
CC(C)(O)[C@H]1CC[C@H](Nc2nccc(-n3ccc4c(OCCCS(C)(=O)=O)cccc43)n2)CC1,350,8.40,7.57,6.3,,,,,,,,,
OCC(O)COc1cccc2c1cnn2-c1ccnc(N[C@H]2CC[C@H](O)CC2)n1 (stereo partly specified),2000,7.47,6.71,5.7,,,,,,,,,
CS(=O)(=O)CCOc1cccc2c1cnn2-c1ccnc(N[C@H]2CC[C@H](O)CC2)n1,980,7.48,6.82,4,,,,,,,,,
O[C@H]1CC[C@H](Nc2nccc(N3CCc4ccccc43)n2)CC1,,6.11,5.54,,,,,,,,,,
O[C@H]1CC[C@H](Nc2nccc(-c3c[nH]c4ccccc34)n2)CC1,8200,6.85,6.14,,,,,,,,,,
O=C([C@H]1CC[C@H](Nc2nccc(-n3nnc4ccccc43)n2)CC1)N1CCCC1,3300,6.92,6.40,,4,< 4.52,< 5.21,,,,,,
